Most compounds without a hit are left out; they make up all but 1.2% or so of the library.
EBNA-1 inh: blocks EBNA-1 binding to DNA. EBNA-1 DNA binding, fluorescence polarization. inhibition, % at 14.8 µM. 300,000 compounds, 0.34% hits; in the data active = inhibition above about 28%
core dimer inh: HCV core protein dimerization inhibition | 300,000 compounds, 0.33% hits | inhibition, % at 5 µM | TR-FRET GST/Flag-core106 dimerization, 1536-well;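 active = inhibition above the mean of all tested compounds plus 3 SD, set per screening campaign, cut at about 45% in these data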
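test system = GST/Flag-tagged HCV core106 proteins | probe or stimulus = Eu donor and XL665 acceptor anti-tag antibodies | times = compound-protein-antibody incubation 4 h at 22.5 °C | signal = TR-FRET, excitation 340 nm, emission 617 and 671 nm | measure = percent inhibition of core106 dimerization signal | controls = wells lacking GST-core106 and wells with excess unlabelled core106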
HCV NS3 hel inh: HCV NS3 helicase inhibition; NS3 helicase DNA unwinding, Cy5 molecular beacon fluorescence; inhibition, % at 10.9 µM; 290,000 compounds, 0.56% hits;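 active = inhibition above the mean of all tested compounds plus 3 SD, set per campaign, cut at about 35% in these data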;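 also: 0% = DMSO wells and 100% = thioflavine S control wells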
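Control set: DMSO versus 110 µM thioflavine S; Material: NS3 helicase fragment of HCV; Measured by: Cy5 fluorescence at 0 and 60 min, beacon hairpin quenching; Read-out basis: percent inhibition from t60/t0 fluorescence ratio; Times: reaction time 60 min, 25 °C; Repeats: single replicate; Compound dosing: single dose, 10.9 µM nominal final, DMSO 0.8% final.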
ZTA DNA inh: ZTA (EBV) inhibition in EBNA-1 counter-screen. P03206. ZTA-DNA binding, fluorescence polarization. inhibition, % at 11 µM. 320,000 compounds, 0.15% hits; in the data active = inhibition above about 33%
Target sequence (P03206 whole entry, looked up): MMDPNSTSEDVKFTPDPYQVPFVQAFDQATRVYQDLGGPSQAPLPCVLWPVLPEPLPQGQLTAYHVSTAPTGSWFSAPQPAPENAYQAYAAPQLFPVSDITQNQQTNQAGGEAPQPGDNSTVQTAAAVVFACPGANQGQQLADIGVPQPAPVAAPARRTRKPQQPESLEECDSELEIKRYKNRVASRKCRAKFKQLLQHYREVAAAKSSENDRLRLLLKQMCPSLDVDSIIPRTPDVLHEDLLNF
NS3 hel confirm: HCV NS3 helicase inhibition, confirmation assay | shares compounds with HCV NS3 hel inh | NS3 helicase DNA unwinding, Cy5 molecular beacon fluorescence | inhibition, % at 10.9 µM | 1,600 compounds, 31% hits | AID 1943;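 active = inhibition above the mean of all tested compounds plus 3 SD, cutoff set per campaign, cut at about 36% in these data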
FID counter trip: counter-screen for HCV NS3 helicase inhibitors: DNA intercalator displacement; 1,600 compounds, 4% hits; DNA fluorescent intercalator displacement, fluorescence; shares compounds with HCV NS3 hel inh; inhibition, % at 7.9 µM; in the data active = inhibition above about 37%;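 also: 0% = vehicle and 100% = reference compound; higher means more displacement of ethidium bromide from the DNA hairpin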
FID counter DR: displaces fluorescent intercalator from DNA, HCV helicase counter-screen; AID 2172; 120 tested, under 10 active; IC50, µM; shares compounds with HCV NS3 hel inh; fluorescent intercalator displacement from DNA, fluorescence; call rule not given here
Numbers without * were called inactive; nt = no result shown; + = active, no number.

SMILES | EBNA-1 inh | core dimer inh | HCV NS3 hel inh | ZTA DNA inh | NS3 hel confirm | FID counter trip | others
Cc1nnc2c(NC3CCCCC3)nc3ccccc3n12 | 6 | 1 | -12 | 0 | nt | nt
CC(C)(C)C(C(Oc1ccc(Cl)cc1)n1cncn1)n1nnnc1C(c1cccc(Cl)c1)N1CCCCC1 (stereo not drawn) | -21 | 15 | 39* | 6 | -8 | -30
O=C(NCCC1CCCCN1S(=O)(=O)c1ccccc1)C(=O)NCc1ccc(F)cc1 (stereo not drawn) | -3 | 4 | nt | -15 | nt | nt
N#Cc1ccc(-c2csc(NNC(=O)c3ccccc3)n2)cc1 | 3 | 6 | -8 | 3 | nt | nt
COc1ccc(/C=N\NC(=O)c2cc(O)c(O)c(O)c2)cc1COc1ccc(C(=O)OCC(C)C)cc1 | 0 | 22 | 39* | -3 | 56* | -9 | FID counter DR=>79
CC(=O)NC(=S)Nc1cccc2c(C)cc(C)nc12 | 6 | -22 | 4 | 2 | nt | nt
Cc1c(NC(=O)c2ccc(N(Cc3ccccc3)S(C)(=O)=O)cc2)c(=O)n(-c2ccccc2)n1C | 0 | -3 | 7 | -9 | nt | nt
Cc1nc(Nc2ccc(Cl)cc2)c2oc3ccccc3c2n1 | 0 | 2 | 22 | -1 | nt | nt
CCOC(=O)C(C(=O)OCC)C(C)(C)/C(C)=N\Nc1ccc([N+](=O)[O-])cc1[N+](=O)[O-] | 4 | 12 | -5 | 7 | nt | nt
Cc1noc(C)c1S(=O)(=O)N(CC(=O)NCCc1ccccc1)c1ccc(C(C)C)cc1 | 7 | -11 | 37* | 4 | -9 | -27
COc1ccc(OC)c(NC(=S)N2c3ccccc3CC2C)c1 (stereo not drawn) | 1 | 5 | -10 | -6 | nt | nt
CCN(Cc1ccccc1)C(=O)/C=C/c1ccccc1[N+](=O)[O-] | nt | nt | -2 | nt | nt | nt
O=C(NCc1ccc2c(c1)OCO2)c1cc2ncc(Br)cn2n1 | -15 | 67* | 3 | -3 | nt | nt
CCOC(=O)c1ccc2c(c1)C1C=CCC1C(C(=O)OCC)N2 (stereo not drawn) | -7 | 55* | 51* | -2 | 14 | 7
CCCCc1c(C)nc2c(OC)cccc2c1SCC(=O)O | -6 | 8 | 37* | 2 | -1 | 0
Cc1cccc(OCC(=O)Nc2cc(NC(=O)COc3cccc(C)c3)cc(C(=O)O)c2)c1 | 3 | -1 | 41* | 0 | 63* | -23
CC(=O)OCCNc1cc(SCc2ccco2)c2nonc2c1[N+](=O)[O-] | -2 | 4 | 47* | 7 | -17 | 20
COc1ccc(C(=O)O)cc1NC(=S)NC(=O)/C=C/c1ccc(C(C)C)cc1 | -4 | 13 | 43* | 12 | 58* | 16
CC(CCC(=O)O)C1CCC2C3CCC4C[C@H](O)CCC4(C)C3CC(=O)C12C (stereo partly drawn) | 4 | -1 | 40* | 1 | -21 | -13
CC(C)N(C)S(=O)(=O)c1ccc(NC(=O)C2=COCCO2)cc1 | nt | nt | nt | 9 | nt | nt
Cc1cc(O)c2c(C)c(CC(=O)N3CCN(C(=O)C4COc5ccccc5O4)CC3)c(=O)oc2c1 (stereo not drawn) | -3 | -8 | 46* | -3 | -5 | -30
N#CCC(=O)Nc1ccc(C(=O)NNC(=O)c2ccccc2-n2cccc2)cc1 | nt | nt | nt | -15 | nt | nt
O=C(Nc1nc(-c2ccco2)c(-c2ccco2)s1)C1CC(=O)N(c2ccc3c(c2)OCCO3)C1 (stereo not drawn) | 12 | 32 | 40* | -1 | 72* | 28 | FID counter DR=>79
COCCn1c(C)cc(C2=NNC(=Nc3ccc(Cl)cc3Cl)SC2)c1C | 14 | 25 | 37* | 10 | 22 | -5
CC(Cc1ccccc1)NC(=S)CN1CCCC1=S (stereo not drawn) | 9 | 2 | 3 | 8 | nt | nt
C=CC(C)(O)CCCC(C)CCCC(C)CCCC(C)C (stereo not drawn) | nt | nt | nt | -9 | nt | nt
O=[N+]([O-])c1cc(Br)c(O)c(C=Nc2ccc(N3CCOCC3)cc2)c1 | 57* | -1 | 37* | 127* | -20 | 8
Cc1ccc(C)c(S(=O)(=O)N2CCCCC2CCNC(=O)C(=O)NCc2ccncc2)c1 (stereo not drawn) | 1 | 2 | nt | -10 | nt | nt

Screening data: PubChem, The Scripps Research Institute Molecular Screening Center
